Data published in ChEMBL document CHEMBL1143707, “7-Arylpiperazinylalkyl and 7-tetrahydroisoquinolinylalkyl derivatives of 8-alkoxy-purine-2,6-dione and some of their purine-2,6,8-trione analogs as 5-HT(1A), 5-HT(2A), and 5-HT(7) serotonin receptor ligands” (Bioorg Med Chem, 2007).

Assays:
Format in all cases: functional
[1] = test system: Mus musculus; assay: Decrease in body temperature in Swiss Albino mouse at 5 mg/kg, sc after 30 mins relative control; details: route subcutaneous
In short: (§1)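 Male Albino Swiss mice (24-28 g); drug dissolved in saline, injected sc at 10 mL/kg. Rectal temperature recorded with a thermometer at 30 and 60 min after injection. Result expressed as change (Δt) from basal temperature taken at the start of the experiment; n = 8 per group; mean ± SEM versus vehicle.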

[2] = test system: Mus musculus; assay: Effect on compound induced hypothermia in Swiss Albino mouse at 5 mg/kg, sc in presence of 0.1 mg/kg WAY 100635 after 30 mins relative to control
In short: (§2)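 Male Albino Swiss mice. WAY 100635 (0.1 mg/kg sc, in distilled water) given 15 min before the agonist (5 mg/kg sc, in saline). Rectal temperature recorded 30 and 60 min after agonist and expressed as Δt from basal; n = 8 per group; compared with vehicle + agonist group.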

[3] = test system: Mus musculus; assay: Effect on compound induced hypothermia in Swiss Albino mouse at 5 mg/kg in presence of 0.1 mg/kg WAY 100635 after 60 mins relative to control; in short: as §2
[4] = test system: Mus musculus; assay: Decrease in body temperature in Swiss Albino mouse at 5 mg/kg, sc after 60 mins relative control; details: route subcutaneous; in short: as §1

SMILES: CCCN(CCC)C1CCc2cccc(O)c2C1 (centres undefined) [8-OH-DPAT]
- Activity [1]: -1 °C
- Activity [2]: -0.1 °C
- Activity [3]: 0.1 °C
- Activity [4]: -0.7 °C
